Kir21 inh: Kir2.1 (mouse) channel inhibition | HEK293-Kir2.1, FluxOR thallium flux fluorescence; active compounds read low | B-score at 10 µM | hit rate 0.85% among 310,000;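 active means fluorescence ratio B-score at or below minus 3 SD of library scores, with starting-brightness B-score within 2 SD, cut at about -4.2 in these data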;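 further: channel flux triggered by added potassium and thallium sulfate stimulus; B-score of peak minus minimum fluorescence over baseline after thallium stimulus; more negative B-score means stronger Kir2.1 block with less thallium influx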
Target sequence (P35561 whole entry, looked up): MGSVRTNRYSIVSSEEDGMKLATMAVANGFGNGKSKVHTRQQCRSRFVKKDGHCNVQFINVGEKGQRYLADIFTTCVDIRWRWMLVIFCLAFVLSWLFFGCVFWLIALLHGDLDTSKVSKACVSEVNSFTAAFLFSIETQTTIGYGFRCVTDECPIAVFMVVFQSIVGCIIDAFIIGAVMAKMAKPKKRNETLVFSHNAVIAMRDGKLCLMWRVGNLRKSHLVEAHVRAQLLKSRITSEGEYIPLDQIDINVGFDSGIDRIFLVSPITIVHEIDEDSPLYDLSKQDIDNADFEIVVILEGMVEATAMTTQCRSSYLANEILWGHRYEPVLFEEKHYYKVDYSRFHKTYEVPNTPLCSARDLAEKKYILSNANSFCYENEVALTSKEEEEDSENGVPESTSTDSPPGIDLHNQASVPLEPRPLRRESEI
KCNK3 block: human KCNK3 channel inhibition, primary screen; CHO-KCNK3 thallium flux, FluxOR fluorescence; active compounds read low; B-score at 10 µM; O14649; AID 602410; hit rate 0.84% among 340,000;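 active means B-score under library mean minus 4 SD, starting fluorescence ratio at most library mean plus 5 SD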;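 further: more negative B-score means stronger inhibition of thallium flux through KCNK3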
hERG rescue: compounds protecting human hERG from proarrhythmic drug block; Q12809; CHO-hERG, FluxOR thallium flux, dofetilide IC70 present; activation (rescue from dofetilide block), less the hit threshold, % at 10 µM; hit rate 0.51% among 310,000;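 active means activation above the mean of controls blocked by dofetilide plus 5 SD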;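 further: thallium influx through hERG after potassium depolarization seen as dye fluorescence rise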
KCNQ1 act: human KCNQ1 channel potentiation or activation | hit rate 0.35% among 310,000 | B-score at 10 µM | CHO-K1 KCNQ1, thallium flux FluxOR fluorescence; active compounds read high | P51787;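 active means fluorescence ratio B-score, a plate-corrected score, at least three library SD, with initial intensity B-score within 5 SD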
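Assay system: CHO-K1 cells stably expressing KCNQ1. Medium: assay buffer for compound exposure, DMSO matched across wells. Timing: 37 °C overnight plating, 90-min dark dye load, 20-min compound pretreatment. Signal: kinetic FluxOR fluorescence, 10 s baseline plus 110 s post-stimulus.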
KCNK9 inh: human KCNK9 channel inhibition; Q9NPC2; HEK293 KCNK9, FluxOR thallium flux fluorescence; active compounds read low; B-score at 10 µM; hit rate 1.2% among 310,000; AID 488922;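 active means ratio B-score over 3 SD below the library mean, with starting fluorescence within 5 SD of its mean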;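 further: negative B-score means less thallium flux so channel inhibition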
KCNQ1 block: blocks the human KCNQ1 potassium channel; hit rate 1.3% among 310,000; B-score at 10 µM; P51787; CHO-K1 KCNQ1, FluxOR thallium flux fluorescence; active compounds read high;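 active means compounds whose thallium flux B-score, printed positive for inhibition, exceeds three library SD while starting fluorescence stays within three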;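 further: channel opened by potassium depolarization with thallium stimulus after 20 min compound exposure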
* hit, by the source's call. Shown are actives, neighbours in structure and some others; about 3.8% of the full set was active somewhere.

How did Cc1ccc(S(=O)(=O)N2CCc3cc4c(cc3C2C)OCCCO4)cc1 (stereo not drawn) do in these assays?
Kir21 inh: -2.9; KCNK3 block: inactive; hERG rescue: -7; KCNQ1 act: inactive; KCNK9 inh: inactive; KCNQ1 block: inactive

Results for Cc1c(C(=O)N2CCN(c3ccccc3)CC2)oc2c(Cl)cccc12 ?
KCNK3 block: -9.9*

Results for CCc1ccc(-c2cc(C)no2)cc1S(=O)(=O)NCCc1ccc(OC)c(OC)c1 ?
Kir21 inh: -4.4*; KCNK3 block: inactive; hERG rescue: -14; KCNQ1 act: inactive; KCNK9 inh: inactive; KCNQ1 block: inactive

What do the screens show for `O=C(c1cccc(S(=O)(=O)N2CCOCC2)c1)N(CCO)Cc1ccccc1`?
Kir21 inh: -2.6; KCNK3 block: inactive; hERG rescue: -10; KCNQ1 act: inactive; KCNK9 inh: inactive; KCNQ1 block: inactive

How did CS(=O)(=O)c1sc(C#N)c2c1C(=O)CC(c1ccccc1)C2 (stereo not drawn) do in these assays?
Kir21 inh: -5.9; KCNK3 block: inactive; hERG rescue: -10; KCNQ1 act: 27*; KCNK9 inh: inactive; KCNQ1 block: inactive

Results for COC(=O)c1ccc(CNC(=O)COC(=O)Cc2ccsc2)cc1 ?
Kir21 inh: 2; KCNK3 block: inactive; hERG rescue: -10; KCNQ1 act: inactive; KCNK9 inh: inactive; KCNQ1 block: inactive

What do the screens show for `O=C(COc1ccccc1Cl)NC1CC1`?
Kir21 inh: -0.35; KCNK3 block: inactive; hERG rescue: -9; KCNQ1 act: inactive; KCNK9 inh: inactive; KCNQ1 block: inactive

What do the screens show for `COc1ccc(C(C)=O)cc1COc1cccc2c1OC(C)(C)C2`?
Kir21 inh: -5*; KCNK3 block: inactive; hERG rescue: -10; KCNQ1 act: inactive; KCNK9 inh: inactive; KCNQ1 block: inactive

What do the screens show for `COc1ccc(/C=C/c2cc(=O)c3cc(Cl)ccc3o2)cc1`?
Kir21 inh: 0.04; KCNK3 block: inactive; hERG rescue: 4.6*; KCNQ1 act: inactive; KCNK9 inh: inactive; KCNQ1 block: inactive

Results for CC(=O)c1nnn(-c2nc(N)nc(N(c3ccccc3)c3ccccc3)n2)c1C ?
Kir21 inh: -1.2; KCNK3 block: inactive; hERG rescue: -8; KCNQ1 act: inactive; KCNK9 inh: inactive; KCNQ1 block: inactive

How did CCOC(=O)c1c(C)[nH]c(N=Nc2ccc(C)cc2C)c1C do in these assays?
Kir21 inh: 0.79; KCNK3 block: inactive; hERG rescue: -2; KCNQ1 act: inactive; KCNK9 inh: inactive; KCNQ1 block: inactive

What do the screens show for `Cc1c(C)n(Cc2ccc(F)cc2)c2ccc(C(=O)N3CCN(c4ccccn4)CC3)cc12`?
Kir21 inh: 0.03; KCNK3 block: inactive; hERG rescue: -9; KCNQ1 act: inactive; KCNK9 inh: inactive; KCNQ1 block: 6*

What do the screens show for `O=C(Nc1ccccc1F)Nc1ccc([N+](=O)[O-])cc1Cl`?
Kir21 inh: -1.3; KCNK3 block: inactive; hERG rescue: -11; KCNQ1 act: inactive; KCNK9 inh: inactive; KCNQ1 block: 8*

What do the screens show for `S=C(c1ccc(-c2cccc(Cl)c2)o1)N1CCOCC1`?
Kir21 inh: -2.3; KCNK3 block: inactive; hERG rescue: -10; KCNQ1 act: inactive; KCNK9 inh: inactive; KCNQ1 block: inactive

How did COc1ccc(N2C3=C(CC4=C2CC(C)(C)CC4=O)C(=O)CC(C)(C)C3)cc1 do in these assays?
Kir21 inh: -5.1*; KCNK3 block: inactive; hERG rescue: -14; KCNQ1 act: inactive; KCNK9 inh: inactive; KCNQ1 block: inactive

Results for Cc1ccc(CC(=O)NCCN2CCOCC2)cc1 ?
Kir21 inh: -0.01; KCNK3 block: inactive; hERG rescue: -6; KCNQ1 act: inactive; KCNK9 inh: inactive; KCNQ1 block: inactive

What do the screens show for `O=C(CSc1ccc([N+](=O)[O-])cn1)Nc1ccccc1N1CCOCC1`?
Kir21 inh: -4.6*; KCNK3 block: inactive; hERG rescue: -10; KCNQ1 act: inactive; KCNK9 inh: inactive; KCNQ1 block: inactive

Results for COc1ccc(N=C2S/C(=C\c3ccc(OC(C)C(=O)O)c(OC)c3)C(=O)N2CCc2c[nH]c3ccccc23)cc1 (stereo not drawn) ?
Kir21 inh: -0.78; KCNK3 block: inactive; hERG rescue: -14; KCNQ1 act: inactive; KCNK9 inh: inactive; KCNQ1 block: 11*

How did O=C(CSc1nc2cc(Cl)ccc2s1)NC1CCCc2ccccc21 (stereo not drawn) do in these assays?
Kir21 inh: -1.1; KCNK3 block: inactive; hERG rescue: -3; KCNQ1 act: inactive; KCNK9 inh: -7.8*; KCNQ1 block: inactive

Results for CCc1nc2ccccc2c(C(=O)OCC(=O)Nc2cccc(S(=O)(=O)N3CCOCC3)c2)c1C ?
Kir21 inh: 0.9; KCNK3 block: -9*; hERG rescue: -12; KCNQ1 act: inactive; KCNK9 inh: inactive; KCNQ1 block: inactive

How did COC(=O)c1ccc(NC(=O)c2ccc(NS(=O)(=O)c3cccc4cccnc34)cc2)cc1 do in these assays?
Kir21 inh: -0.6; KCNK3 block: inactive; hERG rescue: 0; KCNQ1 act: inactive; KCNK9 inh: inactive; KCNQ1 block: inactive

What do the screens show for `CN1C(=O)C2(OCC(C)([N+](=O)[O-])CO2)c2ccccc21` (stereo not drawn)?
Kir21 inh: 1.5; KCNK3 block: inactive; hERG rescue: 8.6*; KCNQ1 act: inactive; KCNK9 inh: inactive; KCNQ1 block: inactive

How did O=C(Nc1ccccc1C(=O)O)/C(=C/c1ccc(Cl)cc1Cl)NC(=O)c1ccco1 do in these assays?
Kir21 inh: 1.1; KCNK3 block: inactive; hERG rescue: -5; KCNQ1 act: inactive; KCNK9 inh: inactive; KCNQ1 block: inactive

Results for S=c1[nH]nc(-c2ccccn2)n1/N=C/c1ccc(-c2ccccc2Br)o1 ?
Kir21 inh: -0.79; KCNK3 block: inactive; hERG rescue: 14*; KCNQ1 act: inactive; KCNK9 inh: inactive; KCNQ1 block: inactive

Results for CCc1cc(C(=O)NCC(C)(C)N2CCOCC2)sc1C ?
Kir21 inh: 0.23; KCNK3 block: inactive; hERG rescue: -9; KCNQ1 act: inactive; KCNK9 inh: inactive; KCNQ1 block: inactive

How did CCOC(=O)/C(C#N)=C\c1ccc(CC)s1 do in these assays?
Kir21 inh: -0.47; KCNK3 block: inactive; hERG rescue: -3; KCNQ1 act: inactive; KCNK9 inh: inactive; KCNQ1 block: inactive

Results for CCCOc1ccc(C(=O)N/N=C/c2c[nH]c3ccc(Br)cc23)cc1 ?
Kir21 inh: 1.3; KCNK3 block: inactive; hERG rescue: -8; KCNQ1 act: inactive; KCNK9 inh: inactive; KCNQ1 block: inactive

How did CCCNC(=O)[C@H](Cc1c[nH]c2ccccc12)NC(=O)c1ccccc1Cl do in these assays?
Kir21 inh: 0.04; KCNK3 block: inactive; hERG rescue: -2; KCNQ1 act: inactive; KCNK9 inh: inactive; KCNQ1 block: inactive

What do the screens show for `Cc1nc(-c2ccc(S(=O)(=O)N3CCN(c4ccccc4)CC3)cc2)co1`?
Kir21 inh: 0.49; KCNK3 block: inactive; hERG rescue: -5; KCNQ1 act: inactive; KCNK9 inh: inactive; KCNQ1 block: inactive

How did COCCNC(=O)/C(C#N)=C/c1cccs1 do in these assays?
Kir21 inh: -0.85; KCNK3 block: inactive; hERG rescue: -8; KCNQ1 act: inactive; KCNK9 inh: inactive; KCNQ1 block: inactive

Results for O=C(Nc1ccc(Cl)cc1)c1cccs1 ?
Kir21 inh: 0.61; KCNK3 block: inactive; hERG rescue: -14; KCNQ1 act: inactive; KCNK9 inh: -7.2*; KCNQ1 block: inactive

Results for Cc1ccc(S(=O)(=O)N(C)C)cc1NC(=O)CSc1nc2ccccc2c(=O)n1CC1CCCO1 (stereo not drawn) ?
Kir21 inh: -1.1; KCNK3 block: inactive; hERG rescue: -14; KCNQ1 act: inactive; KCNK9 inh: inactive; KCNQ1 block: inactive
